Reference: PMC8237268 (Journal of Medicinal Chemistry, 2021)

Legend:
Type in all cases: binding
p65_45/14-3-3σΔC complex = p65_45/14-3-3σΔC complex (Homo sapiens, UniProt P31947+Q04206, E49R); assay: X-ray crystal soaking of fragments into p65_45/14-3-3σΔC crystals; settings: soak 10 mM compound, 7 days; imine bond to Lys122 of 14-3-3
Procedure, shortened: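 His-tag-free 14-3-3σΔC (12 mg/mL) was complexed overnight 1:2 with N-acetyl, C-amide p65 pSer45 peptide in 20 mM HEPES pH 7.5, 2 mM MgCl2, 2 mM β-mercaptoethanol. Crystals grew in hanging drops (95 mM HEPES pH 7.5, 27–28% PEG400, 190 mM CaCl2, 5% glycerol). Test compound from DMSO stock was added to final 10 mM (≤1% DMSO) for 7 days. Crystals were flash-frozen; binding was judged from 2Fo-Fc density.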

p65_45/14-3-3γ [1] = target: T1, p65_45/14-3-3γ (Homo sapiens, UniProt P61981+Q04206); assay: Fluorescence anisotropy; settings: 50 μM 14-3-3γ, 100 nM p65_45
p65_45/14-3-3γ [2] = target: T1, p65_45/14-3-3γ; assay: Fluorescence anisotropy; settings: fold-change of apparent KD in comparison to a DMSO control, 1 mM fragment
p53-peptide/14-3-3γ = target: T2, p53-peptide/14-3-3γ (Homo sapiens, UniProt P61981); assay: FA compound titration, selectivity: p53-peptide and 14-3-3γ; settings: 0.3 μM 14-3-3γ, 10 nM peptide
T2 sequence (P61981 1-247): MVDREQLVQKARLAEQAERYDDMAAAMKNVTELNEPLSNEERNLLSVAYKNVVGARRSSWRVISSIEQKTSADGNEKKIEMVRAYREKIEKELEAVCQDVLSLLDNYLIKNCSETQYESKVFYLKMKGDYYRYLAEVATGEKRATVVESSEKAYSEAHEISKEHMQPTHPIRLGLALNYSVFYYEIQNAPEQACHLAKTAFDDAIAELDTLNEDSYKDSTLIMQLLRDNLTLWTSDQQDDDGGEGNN

ERα-peptide/14-3-3γ = target: T3, ERα-peptide/14-3-3γ (Homo sapiens, UniProt P61981); assay: FA compound titration, selectivity: ERα-peptide and 14-3-3γ; settings: 0.1 μM 14-3-3γ, 10 nM peptide
T3 sequence (P61981 1-247): T2 sequence (P61981 1-247)

TAZ-peptide/14-3-3γ = target: T4, TAZ-peptide/14-3-3γ (Homo sapiens, UniProt P61981); assay: FA compound titration, selectivity: TAZ-peptide and 14-3-3γ; settings: 0.1 μM 14-3-3γ, 10 nM peptide
T4 sequence (P61981 1-247): T2 sequence (P61981 1-247)

p65_45/14-3-3σΔC complex, sequence (P31947 1-231, other chains not shown): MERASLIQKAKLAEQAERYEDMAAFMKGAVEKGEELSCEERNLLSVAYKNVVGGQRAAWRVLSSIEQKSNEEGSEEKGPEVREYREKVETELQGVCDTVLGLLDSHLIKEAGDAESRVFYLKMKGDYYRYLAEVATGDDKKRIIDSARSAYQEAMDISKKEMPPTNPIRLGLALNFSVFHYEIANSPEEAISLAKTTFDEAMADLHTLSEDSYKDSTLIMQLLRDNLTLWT

Compound	binding of the fragment in X-ray crystal soaking experiments (p65_45/14-3-3σΔC complex)	ternary complex formation in FA compound titration (in words) (p65_45/14-3-3γ [1])	other results
O=Cc1ccc([N+](=O)[O-])c(OC(=O)C2CCC2)c1 [10a]	bound to Lys122		
COC1CCCN(c2cc(C=O)ccc2[N+](=O)[O-])C1 (stereo not shown) [13e]	significant electron density coverage	did not elicit significant ternary complex formation	
O=Cc1ccc(S(=O)(=O)N2CCC(N3CCCC3)CC2)cc1 [23m]			SF (stabilization factor) (p65_45/14-3-3γ [2]): 4.5 fold
O=Cc1ccc(S(=O)(=O)N2CCNc3ccccc32)cc1 [24j]			ternary complex formation with p53 (p53-peptide/14-3-3γ): no ternary complex formation was detected; ternary complex formation with ERα (ERα-peptide/14-3-3γ): no ternary complex formation was detected; ternary complex formation with TAZ (TAZ-peptide/14-3-3γ): no ternary complex formation was detected

Now from value to molecule, other results behind:

binding of the fragment in X-ray crystal soaking experiments (p65_45/14-3-3σΔC complex)	Compound	ternary complex formation in FA compound titration (in words) (p65_45/14-3-3γ [1])	other results
significant electron density coverage	O=Cc1ccc([N+](=O)[O-])c(N2CCC(O)CC2)c1 [13f]	did not elicit significant ternary complex formation	
significant electron density coverage	O=Cc1ccc([N+](=O)[O-])c(N2CCCC(O)C2)c1 (stereo not shown) [13l]	did not elicit significant ternary complex formation	
detected in the electron density map	O=Cc1ccc(-n2ccnc2Br)nc1 [16d]	induced an increase in anisotropy	
